What was measured:
MCF7 = experiment: Cytotoxicity against human MCF7 cells assessed as reduction in cell growth incubated for 96 hrs by MTT assay; type: functional, cell-based; settings: MCF7, 96 h
Summary of the method: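 Growth inhibition of human breast carcinoma cells, reported as IC50; run in duplicate or triplicate.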

Tubulin (Homo sapiens) = Tubulin (Homo sapiens) (UniProt P68371+Q9H4B7+P0DPH7+P68366+Q13509+Q71U36+P04350+Q3ZCM7+P07437+P68363+Q9BQE3+Q6PEY2+Q13885+Q9BVA1+Q9BUF5); experiment: Inhibition of [3H]colchicine binding to tubulin (unknown origin) at 5 uM incubated for 10 mins by DEAE-cellulose filter method relative to control; type: protein-complex assay
Tubulin = experiment: Inhibition of tubulin polymerization (unknown origin) incubated for 15 mins followed by GTP addition and measured for 20 mins by spectrophotometry; type: protein-complex assay, Homo sapiens
Summary of the method: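 Tubulin assembly assay with tubulin at 10 µM. IC50 for inhibition of polymerization; run in duplicate or triplicate.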

inhibition (Tubulin (Homo sapiens))	IC50 (Tubulin)	SMILES	IC50 (MCF7)
23%	1800 nM	COc1cc(C(=O)c2cn(-c3ccc(N)cc3)cc2-c2ccc([N+](=O)[O-])cc2)cc(OC)c1OC	260 nM
14%	770 nM	COc1cc(C(=O)c2cn(-c3ccccc3)cc2-c2ccc(Br)cc2)cc(OC)c1OC	340 nM
34%	650 nM	COc1cc(C(=O)c2cn(-c3ccc(C)cc3)cc2-c2ccc([N+](=O)[O-])cc2)cc(OC)c1OC	200 nM
70%	480 nM	COc1cc(C(=O)c2cn(-c3ccc(C)cc3)cc2-c2ccccc2Cl)cc(OC)c1OC	180 nM
22%	1300 nM	COc1ccccc1-n1cc(C(=O)c2cc(OC)c(OC)c(OC)c2)c(-c2ccccc2)c1	150 nM
88%	420 nM	COc1cc(C(=O)c2cn(-c3ccc(C)cc3)cc2-c2cccc(N)c2)cc(OC)c1OC	53 nM
70%	880 nM	COc1cc(C(=O)c2cn(-c3cccc(N)c3)cc2-c2cccc(N)c2)cc(OC)c1OC	60 nM
–	> 20000 nM	COc1cc(C(=O)c2cn(-c3ccccc3)cc2/C=C/c2ccccc2)cc(OC)c1OC	2200 nM
–	> 20000 nM	COc1cc(C(=O)c2cn(-c3ccccc3C)cc2-c2ccccc2)cc(OC)c1OC	2200 nM
37%	2100 nM	COc1cc(C(=O)c2cn(-c3cccc(Cl)c3)cc2-c2ccccc2)cc(OC)c1OC	150 nM
41%	1100 nM	COc1cc(C(=O)c2cn(-c3cccc(F)c3)cc2-c2ccccc2[N+](=O)[O-])cc(OC)c1OC	190 nM
41%	780 nM	COc1cc(C(=O)c2cn(-c3cccc(N)c3)cc2-c2ccc([N+](=O)[O-])cc2)cc(OC)c1OC	110 nM
57%	790 nM	COc1cc(C(=O)c2cn(-c3cccc(C)c3)cc2-c2ccccc2F)cc(OC)c1OC	190 nM
27%	960 nM	COc1ccc(-n2cc(C(=O)c3cc(OC)c(OC)c(OC)c3)c(-c3ccccc3)c2)cc1	120 nM
–	> 20000 nM	COc1ccc(Br)cc1-c1cn(-c2ccccc2)cc1C(=O)c1cc(OC)c(OC)c(OC)c1	2200 nM
–	> 20000 nM	COc1cc(C(=O)c2cn(-c3ccccc3Cl)cc2-c2ccccc2)cc(OC)c1OC	1800 nM
80%	780 nM	COc1cc(C(=O)c2cn(-c3ccc(C)cc3)cc2-c2ccccc2F)cc(OC)c1OC	44 nM
18%	3300 nM	COc1cc(C(=O)c2cn(-c3ccc([N+](=O)[O-])cc3)cc2-c2ccccc2)cc(OC)c1OC	4000 nM
–	> 20000 nM	COc1cc(C(=O)c2cn(-c3ccccc3)cc2-c2ccc([N+](=O)[O-])cc2)cc(OC)c1OC	590 nM
61%	730 nM	COc1cc(C(=O)c2cn(-c3ccccc3)cc2-c2ccccc2[N+](=O)[O-])cc(OC)c1OC	49 nM
–	> 20000 nM	COc1cc(C(=O)c2cn(-c3ccccc3)cc2-c2cccc(Br)c2)cc(OC)c1OC	950 nM

inhibition (Tubulin (Homo sapiens))	IC50 (Tubulin)	SMILES	IC50 (MCF7)
64%	910 nM	COc1cc(C(=O)c2cn(-c3cccc(C)c3)cc2-c2cccc(N)c2)cc(OC)c1OC	130 nM
23%	1200 nM	COc1cc(C(=O)c2cn(-c3ccccc3)cc2-c2ccc(Cl)cc2)cc(OC)c1OC	290 nM
79%	630 nM	COc1cc(C(=O)c2cn(-c3cccc(N)c3)cc2-c2ccccc2Cl)cc(OC)c1OC	40 nM
11%	> 20000 nM	COc1cc(C(=O)c2cn(-c3ccc(F)cc3)cc2-c2cccc([N+](=O)[O-])c2)cc(OC)c1OC	440 nM
0%	> 20000 nM	COc1cc(C(=O)c2cn(-c3ccc(F)cc3)cc2-c2ccc([N+](=O)[O-])cc2)cc(OC)c1OC	240 nM
68%	410 nM	COc1cc(C(=O)c2cn(-c3ccc(F)cc3)cc2-c2cccc(N)c2)cc(OC)c1OC	53 nM
27%	450 nM	COc1cccc(-c2cn(-c3ccccc3)cc2C(=O)c2cc(OC)c(OC)c(OC)c2)c1	180 nM
36%	710 nM	COc1cc(C(=O)c2cn(-c3ccc(C)cc3)cc2-c2cccc([N+](=O)[O-])c2)cc(OC)c1OC	210 nM
42%	1700 nM	COc1cc(C(=O)c2cn(-c3ccc(Cl)cc3)cc2-c2ccccc2)cc(OC)c1OC	140 nM
12%	> 20000 nM	COc1cc(C(=O)c2cn(-c3cccc([N+](=O)[O-])c3)cc2-c2ccccc2)cc(OC)c1OC	550 nM
10%	> 20000 nM	COc1cc(C(=O)c2cn(-c3cccc(C)c3)cc2-c2ccc([N+](=O)[O-])cc2)cc(OC)c1OC	780 nM
65%	510 nM	COc1cc(C(=O)c2cn(-c3ccc(F)cc3)cc2-c2ccccc2Cl)cc(OC)c1OC	83 nM
6.5%	> 20000 nM	COc1cc(C(=O)c2cn(-c3cc(OC)c(OC)c(OC)c3)cc2-c2ccccc2)cc(OC)c1OC	> 5000 nM
68%	660 nM	COc1cc(C(=O)c2cn(-c3ccc(F)cc3)cc2-c2ccccc2F)cc(OC)c1OC	39 nM
67%	1600 nM	COc1cc(C(=O)c2cn(-c3ccc(N)cc3)cc2-c2ccccc2)cc(OC)c1OC	35 nM
–	> 20000 nM	COc1cc(C(=O)c2cn(-c3ccccc3N)cc2-c2ccccc2)cc(OC)c1OC	3800 nM
79%	590 nM	COc1cc(C(=O)c2cn(-c3ccc(N)cc3)cc2-c2ccccc2F)cc(OC)c1OC	28 nM
31%	550 nM	COc1ccccc1-c1cn(-c2ccccc2)cc1C(=O)c1cc(OC)c(OC)c(OC)c1	190 nM
23%	1900 nM	COc1cc(C(=O)c2cn(-c3cccc(Br)c3)cc2-c2ccccc2)cc(OC)c1OC	78 nM
7.5%	2300 nM	COc1cc(C(=O)c2cn(-c3ccccc3)cc2-c2cccc(Cl)c2)cc(OC)c1OC	540 nM
39%	710 nM	COc1cc(C(=O)c2cn(-c3cccc(C)c3)cc2-c2ccccc2Cl)cc(OC)c1OC	420 nM

inhibition (Tubulin (Homo sapiens))	IC50 (Tubulin)	SMILES	IC50 (MCF7)
25%	1600 nM	COc1cccc(-n2cc(C(=O)c3cc(OC)c(OC)c(OC)c3)c(-c3ccccc3)c2)c1	500 nM
78%	660 nM	COc1cc(C(=O)c2cn(-c3ccc(Br)cc3)cc2-c2ccccc2)cc(OC)c1OC	20 nM
41%	1200 nM	COc1cc(C(=O)c2cn(-c3cccc(C)c3)cc2-c2ccccc2[N+](=O)[O-])cc(OC)c1OC	220 nM
39%	670 nM	COc1cc(C(=O)c2cn(-c3ccccc3)cc2-c2ccccc2Br)cc(OC)c1OC	190 nM
24%	1300 nM	COc1cc(C(=O)c2cn(-c3ccccc3)cc2-c2cc(F)ccc2F)cc(OC)c1OC	230 nM
65%	710 nM	COc1cc(C(=O)c2cn(-c3ccc(N)cc3)cc2-c2ccccc2Cl)cc(OC)c1OC	83 nM
32%	1700 nM	COc1cc(C(=O)c2cn(-c3cccc(N)c3)cc2-c2cccc([N+](=O)[O-])c2)cc(OC)c1OC	510 nM
46%	680 nM	COc1cc(C(=O)c2cn(-c3ccc(F)cc3)cc2-c2ccccc2[N+](=O)[O-])cc(OC)c1OC	38 nM
18%	790 nM	COc1cc(C(=O)c2cn(-c3ccccc3)cc2-c2ccccc2C)cc(OC)c1OC	190 nM
71%	610 nM	COc1cc(C(=O)c2cn(-c3ccc(C)cc3)cc2-c2ccccc2[N+](=O)[O-])cc(OC)c1OC	65 nM
–	> 20000 nM	COc1cc(C(=O)c2cn(-c3ccccc3[N+](=O)[O-])cc2-c2ccccc2)cc(OC)c1OC	5000 nM
27%	510 nM	COc1cc(C(=O)c2cn(-c3ccccc3)cc2-c2c(F)cc(F)cc2F)cc(OC)c1OC	180 nM
59%	870 nM	COc1cc(C(=O)c2cn(-c3ccc(N)cc3)cc2-c2cccc(N)c2)cc(OC)c1OC	78 nM
69%	520 nM	COc1cc(C(=O)c2cn(-c3ccc(N)cc3)cc2-c2ccccc2[N+](=O)[O-])cc(OC)c1OC	53 nM
12%	940 nM	COc1cc(C(=O)c2cn(-c3ccccc3)cc2-c2cccc([N+](=O)[O-])c2)cc(OC)c1OC	50 nM
18%	3800 nM	COc1cc(C(=O)c2cn(-c3ccc(N)cc3)cc2-c2cccc([N+](=O)[O-])c2)cc(OC)c1OC	260 nM
88%	330 nM	COc1cc(C(=O)c2cn(-c3cccc(C)c3)cc2-c2ccc(N)cc2)cc(OC)c1OC	18 nM
–	1200 nM	COc1cc(C(=O)c2cn(-c3ccccc3)cc2-c2ccc(N)cc2)cc(OC)c1OC	9 nM
4.2%	> 20000 nM	COc1cc(C(=O)c2cn(-c3cccc(C)c3)cc2-c2cccc([N+](=O)[O-])c2)cc(OC)c1OC	880 nM
